Source: ChEMBL document CHEMBL4428077, “Synthesis and Biological Evaluation of N-((1-(4-(Sulfonyl)piperazin-1-yl)cycloalkyl)methyl)benzamide Inhibitors of Glycine Transporter-1” (J Med Chem, 2016)
pIC50: −log10 of the molar value.

What was measured:
[1] = Drug level in Sprague-Dawley rat CSF at 0.3 mg/kg, po measured 2 hrs post dose by LC-MS/MS analysis; type: ADME, organism-based, Cerebrospinal fluid; details: read-out: Drug uptake
Procedure, shortened: (§1)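 Drug-naive Sprague−Dawley rats (n = 4−5/group) were dosed orally once in 5% Solutol plus 20% Captisol in 25 mM PBS, pH 2, and euthanized 2 h later by CO₂. CSF was drawn from the cisterna magna. Drug was measured in CSF, brain and plasma; data as mean ± SEM.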

[2] = tested on: Rattus norvegicus; test: In vivo inhibition of glycine transporter-1 in Sprague-Dawley rat assessed as CSF glycine level at 3 mg/kg, po measured 2 hrs post dose by LC-MS/MS analysis relative to control; type: functional; set-up: scale not given: the % may be the effect or the level left
Procedure, shortened: (§2)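 Drug-naive adult male Sprague-Dawley rats, n = 4-5 per group, given a single oral dose of 0.4, 1.5, 4.7 or 15.7 μmol/kg. Vehicle was 5% Solutol + 10% Captisol in 25 mM PBS, pH 2. At 2 h, rats were killed by CO₂. CSF (50-100 μL) was taken from the cisterna magna, and brain and plasma were also collected. Glycine was measured by LC-MS/MS against a deuterated-glycine internal standard. Results given as % vehicle control (vehicle 30 min post-dose), mean ± SEM. Two-way ANOVA with Tukey test.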

[3] = Drug level in cynomolgus monkey plasma at 10 mg/kg, po measured at 12 hrs post dose by LC-MS/MS analysis; type: ADME, organism-based, Macaca fascicularis
Procedure, shortened: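 Cynomolgus monkeys (n = 3/group) fitted with subcutaneous CSF ports were dosed orally at 0.4−15.7 μmol/kg in 5% Solutol plus 20% Captisol in 25 mM PBS, pH 2. CSF (about 0.30 mL) and blood were sampled predose and at 0.5, 1, 2, 3, 4, 8, 12 and 24 h. Quantitation limit 1.0 ng/mL; mean ± SD.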

[4] = Drug level in Sprague-Dawley rat plasma at 10 mg/kg, po measured 2 hrs post dose by LC-MS/MS analysis; type: ADME, organism-based; procedure, shortened: as §1
[5] = Drug level in Sprague-Dawley rat plasma at 1 mg/kg, po measured 2 hrs post dose by LC-MS/MS analysis; type: ADME, organism-based; procedure, shortened: as §1
[6] = Drug level in Sprague-Dawley rat plasma at 3 mg/kg, po measured 2 hrs post dose by LC-MS/MS analysis; type: ADME, organism-based; procedure, shortened: as §1
[7] = Metabolic stability in human liver microsomes assessed as parent compound remaining at 3 uM incubated for 15 mins by LC-MS analysis; type: ADME, Microsome
Procedure, shortened: (§3)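 Liver microsomes incubated with compound at 3 μM for 15 min. Parent compound remaining was quantified by LC-MS.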

[8] = Thermodynamic solubility in pH 7.4 PBS by shake flask method; type: physicochemical; details: read-out: Therm_solubility
Procedure, shortened: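 Thermodynamic shake-flask solubility in PBS, pH 7.4.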

[9] = Intrinsic clearance in human; type: ADME
[10] = Drug level in Sprague-Dawley rat plasma at 0.3 mg/kg, po measured 2 hrs post dose by LC-MS/MS analysis; type: ADME, organism-based; procedure, shortened: as §1
[11] = tested on: Rattus norvegicus; test: In vivo inhibition of glycine transporter-1 in Sprague-Dawley rat assessed as CSF glycine level at 0.3 mg/kg, po measured 2 hrs post dose by LC-MS/MS analysis relative to control; type: functional; set-up: scale not given: the % may be the effect or the level left; procedure, shortened: as §2
[12] = Drug level in Sprague-Dawley rat CSF at 1 mg/kg, po measured 2 hrs post dose by LC-MS/MS analysis; type: ADME, organism-based, Cerebrospinal fluid; details: read-out: Drug uptake; procedure, shortened: as §1
[13] = target: Cytochrome P450 3A4 (Homo sapiens, UniProt P08684); test: Inhibition of CYP3A4 (unknown origin); type: ADME
[14] = Drug level in Sprague-Dawley rat brain at 1 mg/kg, po measured 2 hrs post dose by LC-MS/MS analysis; type: ADME, organism-based; details: read-out: Drug uptake; procedure, shortened: as §1
[15] = Drug level in Sprague-Dawley rat brain at 3 mg/kg, po measured 2 hrs post dose by LC-MS/MS analysis; type: ADME, organism-based; details: read-out: Drug uptake; procedure, shortened: as §1
[16] = tested on: Rattus norvegicus; test: In vivo inhibition of glycine transporter-1 in Sprague-Dawley rat assessed as CSF glycine level at 10 mg/kg, po measured 2 hrs post dose by LC-MS/MS analysis relative to control; type: functional; set-up: scale not given: the % may be the effect or the level left; procedure, shortened: as §2
[17] = tested on: Rattus norvegicus; test: In vivo inhibition of glycine transporter-1 in Sprague-Dawley rat assessed as CSF glycine level at 1 mg/kg, po measured 2 hrs post dose by LC-MS/MS analysis relative to control; type: functional; set-up: scale not given: the % may be the effect or the level left; procedure, shortened: as §2
[18] = Drug level in Sprague-Dawley rat CSF at 3 mg/kg, po measured 2 hrs post dose by LC-MS/MS analysis; type: ADME, organism-based, Cerebrospinal fluid; details: read-out: Drug uptake; procedure, shortened: as §1
[19] = Drug level in Sprague-Dawley rat brain at 10 mg/kg, po measured 2 hrs post dose by LC-MS/MS analysis; type: ADME, organism-based; details: read-out: Drug uptake; procedure, shortened: as §1
[20] = target: T1, Sodium- and chloride-dependent glycine transporter 1 (Homo sapiens, UniProt P48067); test: Inhibition of glycine transporter-1B in human JAR cells assessed as reduction in [14C]glycine uptake preincubated for 10 mins followed by [14C]glycine addition measured after 3 hrs by scintillation proximity assay; type: cell-based
T1 sequence (P48067 whole entry): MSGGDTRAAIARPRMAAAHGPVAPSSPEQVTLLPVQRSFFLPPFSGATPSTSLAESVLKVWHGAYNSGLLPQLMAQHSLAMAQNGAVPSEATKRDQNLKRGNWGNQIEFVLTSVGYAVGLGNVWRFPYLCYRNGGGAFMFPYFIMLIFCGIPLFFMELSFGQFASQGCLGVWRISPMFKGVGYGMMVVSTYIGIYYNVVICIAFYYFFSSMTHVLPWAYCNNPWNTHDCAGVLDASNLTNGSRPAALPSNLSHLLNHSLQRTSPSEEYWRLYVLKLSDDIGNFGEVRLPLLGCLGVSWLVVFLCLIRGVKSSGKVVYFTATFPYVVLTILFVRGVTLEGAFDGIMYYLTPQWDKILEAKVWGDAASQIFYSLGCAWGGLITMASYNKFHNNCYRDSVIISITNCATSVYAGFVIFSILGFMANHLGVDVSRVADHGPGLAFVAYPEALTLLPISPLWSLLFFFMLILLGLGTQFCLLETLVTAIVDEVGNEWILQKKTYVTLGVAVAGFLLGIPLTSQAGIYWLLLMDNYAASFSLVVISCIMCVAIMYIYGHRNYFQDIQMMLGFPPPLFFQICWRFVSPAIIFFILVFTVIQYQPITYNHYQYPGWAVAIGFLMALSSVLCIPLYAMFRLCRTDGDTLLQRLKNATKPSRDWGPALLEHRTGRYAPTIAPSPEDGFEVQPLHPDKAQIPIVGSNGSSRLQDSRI
Procedure, shortened: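 Whole-cell SPA in JAR cells, which endogenously express hGlyT-1b. Cells (50,000 per well) were attached overnight in RPMI/10% FBS at 37 °C, 5% CO₂. [¹⁴C]glycine was then added and incubated 3 h at 37 °C. The assay window was set with unlabeled glycine. A reference standard ran on each plate. IC₅₀ values are means of n ≥ 2.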

[21] = Drug level in Sprague-Dawley rat CSF at 10 mg/kg, po measured 2 hrs post dose by LC-MS/MS analysis; type: ADME, organism-based, Cerebrospinal fluid; details: read-out: Drug uptake; procedure, shortened: as §1
[22] = Drug level in Sprague-Dawley rat brain at 0.3 mg/kg, po measured 2 hrs post dose by LC-MS/MS analysis; type: ADME, organism-based; details: read-out: Drug uptake; procedure, shortened: as §1
[23] = Metabolic stability in rat liver microsomes assessed as parent compound remaining at 3 uM incubated for 15 mins by LC-MS analysis; type: ADME, Microsome; details: liver microsomes, read-out: Stability; procedure, shortened: as §3
[24] = Drug level in Sprague-Dawley rat plasma at 100 mg/kg, po measured 2 hrs post dose by LC-MS/MS analysis; type: ADME, organism-based; procedure, shortened: as §1

Cytochrome P450 3A4, sequence (P08684 whole entry): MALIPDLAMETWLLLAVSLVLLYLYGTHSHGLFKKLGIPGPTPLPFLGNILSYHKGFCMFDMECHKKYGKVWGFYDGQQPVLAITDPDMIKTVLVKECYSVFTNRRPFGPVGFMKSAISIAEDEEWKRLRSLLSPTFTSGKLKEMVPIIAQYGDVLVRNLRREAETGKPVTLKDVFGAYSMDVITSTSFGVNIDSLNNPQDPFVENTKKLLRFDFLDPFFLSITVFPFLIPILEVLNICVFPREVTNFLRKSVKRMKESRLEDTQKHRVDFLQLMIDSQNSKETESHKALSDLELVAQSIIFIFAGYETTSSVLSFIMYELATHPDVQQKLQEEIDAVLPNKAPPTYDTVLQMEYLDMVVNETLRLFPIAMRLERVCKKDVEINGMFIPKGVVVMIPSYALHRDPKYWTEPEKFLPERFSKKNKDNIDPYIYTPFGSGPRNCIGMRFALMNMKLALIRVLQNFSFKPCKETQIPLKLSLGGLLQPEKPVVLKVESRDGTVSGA

concentration at 2 h [1]	concentration at 2 h [4] [nM]	concentration at 2 h [5] [nM]	concentration at 2 h [6] [nM]	solubility thermodynamic [8] [µM]	concentration at 2 h [10] [nM]	concentration at 2 h [12] [nM]	concentration at 2 h [14] [nM]	concentration at 2 h [15] [nM]	concentration at 2 h [18] [nM]	concentration at 2 h [19] [nM]	pIC50 [20]	concentration at 2 h [21] [nM]	concentration at 2 h [22] [nM]	remaining at 0.25 h, 3 µM [23] [%]	SMILES	Activity [2] [%]	Activity [11] [%]	Activity [16] [%]	Activity [17] [%]	other results
< 1 ng/mL	318	11.4	52.2	22.2	3.2	0.1	3.6	12.5	0.5	32.2	8.97	1.7	3.2	76	CC(NC(=O)c1ccc(C(F)(F)F)cc1Cl)C1(N2CCN(S(=O)(=O)c3cn(C)nn3)CC2)CCC(F)(F)CC1.Cl (single isomer, unassigned; (+))	160.5	100.4	326.4	119.3	concentration at 12 h [3]: 135 ng/mL; Stability ([7]; microsomes, 0.25 h, 3 µM): 74%; CL [9]: 4 microL/ml/min; pIC50 [13]: < 5.14
2.7 nM	432	76.9	204	9.9	18	3.7	13.1	39.2	4	64.9	9.17	7.5	7.5	85	Cl.Cn1cc(S(=O)(=O)N2CCN(C3(CNC(=O)c4ccc(C(F)(F)F)cc4Cl)CCC(F)(F)CC3)CC2)nn1	251.8	106.6	306.4	166	concentration at 2 h [24]: 334 nM; remaining at 0.25 h, 3 µM ([7]; liver microsomes, read-out: Stability): 60%
